Columns and labels:
[1] = Percent increase in life span of dying mice tested in vivo at 200 mg/kg against ip implanted LOX amelanotic melanoma in mice (60-day survivors); format: functional; settings: Mus musculus, 1440 h, route intraperitoneal
Outline: (§1)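 Female CD2F1 mice implanted ip with ascitic fluid carrying ca. 1.7×10^6 LOX amelanotic melanoma cells. Drug given ip on days 1, 5 and 9, starting 24 h after implant, dosed by exact body weight; solutions or suspensions made fresh daily. %ILS is from the median day of death of dying mice versus controls, excluding 60-day survivors.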

[2] = Percent increase in life span of dying mice tested in vivo at 50 mg/kg against ip implanted LOX amelanotic melanoma in mice (60-day survivors); format: functional; settings: Mus musculus, 1440 h, route intraperitoneal; outline: as §1
P388 [3] = test: Change in tumor cell population in ip implanted P388 Leukemia in mice after administration of compound at 25 mg/kg; format: functional, Mus musculus; settings: route intraperitoneal
Outline: (§2)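 Female Portage-CD2F1 mice were inoculated ip with ascitic fluid holding ca. 5.2×10^6 P388 cells. Dosing was ip on days 1-5, starting 24 h after inoculation, by average body weight, as a solution or suspension in saline plus Tween 80. KE is the net log change in viable tumor cell population from start to end of the treatment period.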

P388 [4] = test: Percent increase in life span of dying mice tested in vivo at 12.5 mg/kg against ip implanted P388 Leukemia in mice; format: functional; settings: Mus musculus, route intraperitoneal
Outline: (§3)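 Portage-CD2F1 female mice inoculated ip with ascitic fluid carrying ca. 5.2×10^6 P388 leukemia cells. Drug given ip daily on days 1-5, starting 24 h after inoculation, dosed by average body weight. %ILS is from the median day of death of dying mice versus controls.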

A549 = test: Concentration required to inhibit tumor growth in A549, human lung carcinoma (NSCLC) cell line; format: functional, cell-based
Outline: (§4)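 Cells grown in RPMI 1640 with 5% fetal calf serum, 5% NuSerum IV and 20 mM HEPES, seeded and allowed to adhere overnight. Compound dissolved in RPMI-1640 plus HEPES and tested over a 5 log range (10 concentrations) for 72 h. Read-out by sulforhodamine B assay. Median-effect dose derived by nonlinear regression of the concentration-effect curve.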

P388 [5] = test: Change in tumor cell population in ip implanted P388 Leukemia in mice after administration of compound at 50 mg/kg; toxic; format: functional, organism-based; design: dose 50 mg/kg; settings: Mus musculus
Outline: (§5)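 P388 leukemia: ascitic fluid with ca. 5.2×10^6 cells inoculated ip into Portage-CD₂F₁ female mice. Drug given ip on days 1-5, starting 24 h after inoculation, dosed by average body weight. Vehicle was saline plus Tween 80, as a solution or suspension. KE = net log change in viable tumor cells from start to end of treatment.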

P388 [6] = test: Percent increase in life span of dying mice tested in vivo at 50 mg/kg against ip implanted P388 Leukemia in mice; format: functional; settings: Mus musculus, route intraperitoneal; outline: as §3
P388 [7] = test: Percent increase in life span of dying mice tested in vivo at 25 mg/kg against ip implanted P388 Leukemia in mice; format: functional; settings: Mus musculus, route intraperitoneal; outline: as §3
[8] = system: LOX amelanotic melanoma (human); test: Percent increase in life span of dying mice tested in vivo at 25 mg/kg against ip implanted LOX amelanotic melanoma in mice (60-day survivors); settings: Mus musculus, 1440 h
HT-29 = test: Concentration required to inhibit tumor growth in HT29, human colon adenocarcinoma cell line; format: functional, cell-based; outline: as §4
[9] = Change in tumor cell population in ip implanted LOX amelanotic melanoma in mice after administration of compound at 100 mg/kg; format: functional, Mus musculus; settings: route intraperitoneal
Outline: (§6)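 Female CD2F1 mice were implanted ip with ascitic fluid holding ca. 1.7×10^6 LOX cells. Dosing was ip on days 1, 5 and 9, starting 24 h after implantation, by exact body weight, as a solution or suspension in saline plus Tween 80, freshly prepared daily. KE is the net log change in viable tumor cells from start to end of treatment. Bracketed KE assumes Poisson survival, with 60-day survivors tumor-free.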

P388 [10] = test: Change in tumor cell population in ip implanted P388 Leukemia in mice after administration of compound at 100 mg/kg; toxic; format: functional, organism-based; design: dose 100 mg/kg; settings: Mus musculus; outline: as §2
[11] = system: LOX amelanotic melanoma (human); test: Change in tumor cell population in ip implanted LOX amelanotic melanoma in mice after administration of compound at 25 mg/kg; settings: route intraperitoneal
P388 [12] = test: Change in tumor cell population in ip implanted P388 Leukemia in mice after administration of compound at 12.5 mg/kg; format: functional, Mus musculus; settings: route intraperitoneal; outline: as §2
[13] = Concentration required to inhibit tumor growth in PSN-1, human pancreatic carcinoma cell line; format: functional
Outline: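 PSN-1 pancreatic carcinoma cells exposed to compound dissolved in RPMI-1640 plus HEPES at its maximum soluble concentration for 72 h. Read-out by sulforhodamine B colorimetric assay.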

Mus musculus = test: Change in tumor cell population in ip implanted LOX amelanotic melanoma in mice after administration of compound at 200 mg/kg; toxic; format: functional, organism-based; design: dose 200 mg/kg; outline: as §6
[14] = Concentration required to inhibit tumor growth in […], human breast adenocarcinoma cell line; format: functional; outline: as §4
[15] = Percent increase in life span of dying mice tested in vivo at 100 mg/kg against ip implanted LOX amelanotic melanoma in mice (60-day survivors); format: functional; settings: Mus musculus, 1440 h, route intraperitoneal; outline: as §1
[16] = Change in tumor cell population in ip implanted LOX amelanotic melanoma in mice after administration of compound at 50 mg/kg; format: functional, Mus musculus; settings: route intraperitoneal; outline: as §6
P388 [17] = test: Percent increase in life span of dying mice tested in vivo at 100 mg/kg against ip implanted P388 Leukemia in mice; format: functional; settings: Mus musculus, route intraperitoneal; outline: as §3
L1210 (Mus musculus) = test: Concentration required to inhibit tumor growth in L1210, murine lymphocytic leukemia cell line
[18] = Percent increase in life span of dying mice tested in vivo at 99 mg/kg against ip implanted LOX amelanotic melanoma in mice (60-day survivors); format: functional; settings: Mus musculus, 1440 h, route intraperitoneal
Outline: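 Nude CD2F1 female mice were implanted ip with ascitic fluid containing ca. 1.7×10^6 LOX amelanotic melanoma cells. Drug was given ip on days 1, 5 and 9, starting 24 h after implantation, and dosed by exact body weight. Solutions or suspensions were made fresh daily in saline plus Tween 80. %ILS was calculated from the median day of death of dying mice versus controls, excluding 60-day survivors.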

P388 [19] = test: Percent increase in life span of dying mice tested in vivo at 99 mg/kg against ip implanted P388 Leukemia in mice; format: functional; settings: Mus musculus, route intraperitoneal
Outline: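 Portage-CD2F1 female mice were inoculated ip with ascitic fluid containing ca. 5.2×10^6 P388 leukemia cells. Drug was given ip daily on days 1-5, starting 24 h after inoculation, and dosed by average body weight. %ILS was calculated from the median day of death of dying mice versus controls.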

P388 [20] = test: Percent increase in life span of dying mice tested in vivo at 24.8 mg/kg against ip implanted P388 Leukemia in mice; format: functional; settings: Mus musculus, route intraperitoneal; outline: as §3
P388 [21] = test: Change in tumor cell population in ip implanted P388 Leukemia in mice after administration of compound at 49.5 mg/kg; format: functional, Mus musculus; settings: route intraperitoneal; outline: as §5
[22] = Change in tumor cell population in ip implanted LOX amelanotic melanoma in mice after administration of compound at 24.75 mg/kg; format: functional, Mus musculus; settings: route intraperitoneal; outline: as §6
[23] = Change in tumor cell population in ip implanted LOX amelanotic melanoma in mice after administration of compound at 198 mg/kg; format: functional, Mus musculus; settings: route intraperitoneal; outline: as §6
[24] = Change in tumor cell population in ip implanted LOX amelanotic melanoma in mice after administration of compound at 49.5 mg/kg; format: functional, Mus musculus; settings: route intraperitoneal; outline: as §6
[25] = Percent increase in life span of dying mice tested in vivo at 49.5 mg/kg against ip implanted LOX amelanotic melanoma in mice (60-day survivors); format: functional; settings: Mus musculus, 1440 h, route intraperitoneal; outline: as §1
P388 [26] = test: Percent increase in life span of dying mice tested in vivo at 49.5 mg/kg against ip implanted P388 Leukemia in mice; format: functional; settings: Mus musculus, route intraperitoneal; outline: as §3
P388 [27] = test: Change in tumor cell population in ip implanted P388 Leukemia in mice after administration of compound at 24.8 mg/kg; format: functional, Mus musculus; settings: route intraperitoneal; outline: as §2
P388 [28] = test: Change in tumor cell population in ip implanted P388 Leukemia in mice after administration of compound at 99 mg/kg; format: functional, Mus musculus; settings: route intraperitoneal; outline: as §5
P388 [29] = test: Percent increase in life span of dying mice tested in vivo at 12.4 mg/kg against ip implanted P388 Leukemia in mice; format: functional; settings: Mus musculus, route intraperitoneal; outline: as §3
[30] = Percent increase in life span of dying mice tested in vivo at 24.75 mg/kg against ip implanted LOX amelanotic melanoma in mice (60-day survivors); format: functional; settings: Mus musculus, 1440 h, route intraperitoneal; outline: as §1
[31] = Percent increase in life span of dying mice tested in vivo at 198 mg/kg against ip implanted LOX amelanotic melanoma in mice (60-day survivors); format: functional; settings: Mus musculus, 1440 h, route intraperitoneal; outline: as §1
[32] = Change in tumor cell population in ip implanted LOX amelanotic melanoma in mice after administration of compound at 99 mg/kg; format: functional, Mus musculus; settings: route intraperitoneal; outline: as §6
P388 [33] = test: Change in tumor cell population in ip implanted P388 Leukemia in mice after administration of compound at 12.4 mg/kg; format: functional, Mus musculus; settings: route intraperitoneal; outline: as §2

Question: With `CNC(=O)OCc1nc(SC)n(C)c1COC(=O)NC` as the compound, how does the ILS at 200 mg/kg [1] read?
Answer: The ILS at 200 mg/kg was -24%.

Question: And the ILS at 50 mg/kg [2]?
Answer: Its ILS at 50 mg/kg is 117%.

Question: What about the KE (P388 [3]) of the same compound?
Answer: The KE was -4.1.

Question: And the ILS at 12.5 mg/kg (P388 [4])?
Answer: The ILS at 12.5 mg/kg was 59%.

Question: And the IC50 (A549)?
Answer: Its IC50 is 218 µM.

Question: And the KE (P388 [5])?
Answer: The KE was “Toxic”.

Question: What about the ILS at 50 mg/kg (P388 [6]) of the same compound?
Answer: Its ILS at 50 mg/kg is 17%.

Question: What about the ILS at 25 mg/kg (P388 [7]) of the same compound?
Answer: Its ILS at 25 mg/kg is 96%.

Question: What about the ILS at 25 mg/kg [8] of the same compound?
Answer: The ILS at 25 mg/kg was 34%.

Question: What about the IC50 (HT-29; Homo sapiens, HT-29) of the same compound?
Answer: The IC50 was 162 µM.

Question: What about the IC50 (HT-29; ht-29) of the same compound?
Answer: Its IC50 is 108 µM.

Question: What about the KE [9] of the same compound?
Answer: The KE was -4.

Question: What about the KE (P388 [10]) of the same compound?
Answer: The KE was “Toxic”.

Question: And the KE [11]?
Answer: Its KE is 0.3.

Question: What about the KE (P388 [12]) of the same compound?
Answer: Its KE is -1.5.

Question: And the IC50 [13]?
Answer: The IC50 was 110 µM.

Question: And the KE (Mus musculus)?
Answer: Its KE is “Toxic”.

Question: And the IC50 [14]?
Answer: Its IC50 is 347 µM.

Question: And the ILS at 100 mg/kg [15]?
Answer: Its ILS at 100 mg/kg is 143%.

Question: And the KE [16]?
Answer: The KE was -2.9.

Question: What about the ILS at 100 mg/kg (P388 [17]) of the same compound?
Answer: The ILS at 100 mg/kg was -34%.

Question: What about the IC50 (L1210 (Mus musculus)) of the same compound?
Answer: Its IC50 is 4.3 µM.

Question: For `CCC[S+]([O-])c1nc(COC(=O)NC)c(COC(=O)NC)n1C` (stereo not drawn), which ILS at 99 mg/kg [18] is on record?
Answer: Its ILS at 99 mg/kg is 1%.

Question: And the ILS at 99 mg/kg (P388 [19])?
Answer: The ILS at 99 mg/kg was 27%.

Question: And the ILS at 24.8 mg/kg (P388 [20])?
Answer: The ILS at 24.8 mg/kg was 25%.

Question: And the KE (P388 [21])?
Answer: Its KE is 0.9.

Question: And the KE [22]?
Answer: Its KE is 1.7.

Question: And the KE [23]?
Answer: Its KE is 0.8.

Question: And the KE [24]?
Answer: Its KE is 1.

Question: And the ILS at 49.5 mg/kg [25]?
Answer: The ILS at 49.5 mg/kg was 15%.

Question: And the ILS at 49.5 mg/kg (P388 [26])?
Answer: Its ILS at 49.5 mg/kg is 27%.

Question: What about the KE (P388 [27]) of the same compound?
Answer: The KE was 1.

Question: And the KE (P388 [28])?
Answer: The KE was 0.9.

Question: What about the ILS at 12.4 mg/kg (P388 [29]) of the same compound?
Answer: Its ILS at 12.4 mg/kg is 10%.

Question: What about the ILS at 24.75 mg/kg [30] of the same compound?
Answer: Its ILS at 24.75 mg/kg is -2%.

Question: And the ILS at 198 mg/kg [31]?
Answer: The ILS at 198 mg/kg was 21%.

Question: And the KE [32]?
Answer: The KE was 1.6.

Question: And the KE (P388 [33])?
Answer: The KE was 1.4.
